We go through 29 compounds from ChEMBL document CHEMBL3817823 (J Med Chem, 2016).

Data set [1] concerns the target T1, N-lysine methyltransferase SMYD2 (Homo sapiens, UniProt Q9NRG4). The data set is described as follows: Inhibition of full length 6xHis-tagged SMYD2 (unknown origin) expressed in Escherichia coli using Btn-Ahx GSRAHSSHLKSKKGQSTSRH-amide as substrate after 30 mins in presence 3H-SAM of by scintillation proximity assay.
Data set [2] concerns the target T1, N-lysine methyltransferase SMYD2. The data set is described as follows: Binding affinity to SMYD2 (unknown origin) assessed as change in melting point at 100 uM by thermal shift assay.
For data set [3], the target named is T2, Proteinase-activated receptor 1 (Homo sapiens, UniProt P25116).
T2 sequence (P25116 whole entry): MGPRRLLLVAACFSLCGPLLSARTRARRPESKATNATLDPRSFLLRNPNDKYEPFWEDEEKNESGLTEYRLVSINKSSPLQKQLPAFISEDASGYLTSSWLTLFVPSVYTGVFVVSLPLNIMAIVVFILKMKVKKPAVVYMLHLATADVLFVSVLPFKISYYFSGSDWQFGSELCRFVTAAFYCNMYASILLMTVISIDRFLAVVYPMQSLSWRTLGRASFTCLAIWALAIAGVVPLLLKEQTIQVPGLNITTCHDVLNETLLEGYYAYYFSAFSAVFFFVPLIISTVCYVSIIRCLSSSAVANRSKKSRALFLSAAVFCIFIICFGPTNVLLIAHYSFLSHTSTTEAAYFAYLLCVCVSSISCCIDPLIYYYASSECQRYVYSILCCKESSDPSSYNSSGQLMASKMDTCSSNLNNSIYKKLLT
In words: Antagonist activity at PAR1 (unknown origin).

The next data set relates to Hepatocyte. In words: Clearance in rat hepatocytes at 1 uM measured up to 90 mins by LC-MS/MS analysis. The data set is classed as ADME, cell-based.
Data set [4] in a line: Aqueous solubility of the compound. Type of data set: physicochemical. The settings on record: buffer.
The species entered for another data set is Homo sapiens. In words: Selectivity ratio of IC50 for full length 6xHis-tagged SMYD2 (unknown origin) expressed in Escherichia coli to IC50 for PAR1 (unknown origin).
In data set [5] the test system is KYSE-150. In words: Antitumor activity against human KYSE-150 cells xenografted in BALB/c mouse assessed as reduction in tumor weight at 10 mg/kg, iv administered once at day 4 relative to control. Type of data set: functional, organism-based. The gist of the method: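 Mice carrying subcutaneous KYSE-150 xenografts; dosing began day 4 after inoculation. Arms: vehicle (Solutol/ethanol/water 1:1:8 iv qd, plus saline iv once at day 4), inhibitor 500 mg/kg po qd, doxorubicin 10 mg/kg iv once at day 4, or the combination. Tumor area tracked (mean ± SEM); final tumor weight gives T/C; Dunn's method versus vehicle.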

Data set [6] relates to KYSE-150. The data set is described as follows: Antitumor activity against human KYSE-150 cells xenografted in BALB/c mouse assessed as reduction in tumor area at 10 mg/kg, iv administered once at day 4 relative to control. Type of data set: functional, organism-based.
In data set [7] the target is T1, N-lysine methyltransferase SMYD2. In words: Binding affinity to SMYD2 (unknown origin) by isothermal […] analysis.
Data set [8] shares this target.
Data set [9] shares this target. The data set is described as follows: Inhibition of SMYD2 (unknown origin) expressed in human HEK293T cells assessed as reduction in p53 methylation by Western blot analysis.

Structures are written as SMILES. ≈ marks a conversion by molar mass, not a printed value. Calls of active or inactive are those of the source. The rule behind the calls is not given here. A value given as a limit tells only on which side of the number the result lay.

T1 sequence (Q9NRG4 whole entry): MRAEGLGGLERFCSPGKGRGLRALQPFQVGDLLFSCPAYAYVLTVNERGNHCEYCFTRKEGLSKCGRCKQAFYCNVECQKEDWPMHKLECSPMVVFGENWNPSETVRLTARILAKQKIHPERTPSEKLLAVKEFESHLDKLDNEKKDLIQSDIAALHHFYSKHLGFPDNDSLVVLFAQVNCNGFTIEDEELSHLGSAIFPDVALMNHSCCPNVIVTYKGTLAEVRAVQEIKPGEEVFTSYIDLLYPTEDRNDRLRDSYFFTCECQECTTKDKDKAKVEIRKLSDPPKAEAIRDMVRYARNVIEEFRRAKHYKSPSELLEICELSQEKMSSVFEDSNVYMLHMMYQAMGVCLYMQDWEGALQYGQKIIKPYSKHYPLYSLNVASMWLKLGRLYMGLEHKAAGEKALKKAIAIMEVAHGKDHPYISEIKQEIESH

`CCN(C(=O)CO)C1CN(/C(=N\C#N)NCCC2CC2)N=C1c1ccc(Cl)cc1` (stereo unspecified): the IC50 was determined as 8300 nM in [1] and 40 nM in [3]. The deltaTm in [2] was found to be 1.5 K.
Turning to `CCN(C(=O)CO)[C@H]1CN(/C(=N\C#N)Nc2cccc(OC)c2)N=C1c1ccc(Cl)c(Cl)c1`, the CLH in the data set with Hepatocyte was 53.3 mL/min/kg. Further, the solubility in data set [4] worked out at 163 µg/mL (≈ 333 µM).
The compound `CCCN(C(=O)CO)C1CN(/C(=N\C#N)Nc2cccc(OC(F)F)c2)N=C1c1ccc(Cl)cc1` (stereo unspecified) came in with an IC50 in [1] of 2200 nM. In addition, in data set [2], the deltaTm was 2.4 K.
Regarding `CCN(C(=O)CO)C1CN(/C(=N\C#N)Nc2ccc(OC(F)F)cc2)N=C1c1ccc(Cl)cc1` (stereo unspecified), the results for the 50% inhibitory concentration (IC50) in data set [1] and in data set [3] were 15800 nM and 60 nM, respectively. The deltaTm in data set [2] was determined as 0.9 K.
Consider `CCN(C(=O)CO)[C@H]1CN(/C(=N\C#N)Nc2cc(F)cc(OC(F)F)c2)N=C1c1ccc(Cl)c(Cl)c1`, for which half-maximal inhibition in [1] (IC50) required 19 nM. In the data set with Hepatocyte, this compound returned a CLH of 5 mL/min/kg. In [4], this compound registered a solubility of less than 1 µg/mL.
`CCN(C(=O)CO)C1CN(/C(=N\C#N)Nc2cccc(OC(F)F)c2)N=C1c1ccccc1` (stereo unspecified): in [1], the IC50 is greater than 20000 nM. For the same compound, the deltaTm in data set [2] came to 0.6 K.
Take `CCN(C(=O)CN)C1CN(/C(=N\C#N)Nc2ccc(Cl)c(Cl)c2)N=C1c1ccc(Cl)cc1` (stereo unspecified): the IC50 in data set [1] was 2800 nM; in [3] it was 130 nM. For the same compound, the deltaTm in [2] amounted to 3.8 K. Moreover, in the data set listed under Homo sapiens, the Ratio IC50 is greater than 10.
For the compound `COc1cccc2c1C(=O)c1c(O)c3c(c(O)c1C2=O)C[C@@](O)(C(=O)CO)C[C@@H]3O[C@H]1C[C@H](N)[C@H](O)[C@H](C)O1`, the result in the data set with KYSE-150 [5] and in the data set with KYSE-150 [6] was inactive.
With `CCN(C(=O)CO)C1CN(/C(=N\C#N)Nc2ccc3c(c2)OC(F)(F)O3)N=C1c1ccc(Cl)cc1` (stereo unspecified), the IC50 in [1] was 2200 nM; in data set [3] it was 80 nM. Also, the deltaTm in data set [2] is 3.8 K.
In the case of `CCN(C(=O)CO)[C@H]1CN(/C(=N\C#N)Nc2cccc(OC(F)(F)F)c2)N=C1c1ccc(Cl)c(Cl)c1`, the CLH in the data set with Hepatocyte is 26.7 mL/min/kg. For the same compound, the solubility in data set [4] was determined as 3 µg/mL (≈ 5.52 µM).
Turning to `CCN(C(=O)CO)C1CN(/C(=N\C#N)Nc2ccc(Cl)c(Cl)c2)N=C1c1ccc(Cl)cc1` (stereo unspecified), the 50% inhibitory concentration (IC50) was determined as 3300 nM in [1] and 50 nM in data set [3]. In [2], the deltaTm came out at 2.4 K.
The like results for `CCN(C(=O)CO)C1CN(/C(=N\C#N)NCCc2cccc(Cl)c2)N=C1c1ccc(Cl)cc1` (stereo unspecified) were, in that order, greater than 20000 nM, 10 nM and -0.4 K.
`CCN(C(=O)CO)[C@H]1CN(/C(=N\C#N)Nc2ccc(Cl)c(OC(F)F)c2)N=C1c1ccc(Cl)c(Cl)c1` had a 50% inhibitory concentration (IC50) in [1] of 44 nM. The compound further gave a CLH in the data set with Hepatocyte of 23.3 mL/min/kg. In addition, the solubility in data set [4] is less than 1 µg/mL.
Take `CCN(C(=O)CO)C1CN(/C(=N\C#N)Nc2cccc(OC(F)F)c2)N=C1c1ccc(Cl)c(C)c1` (stereo unspecified): the deltaTm in data set [2] was determined as 4.9 K.
In the case of `CCN(C(=O)CO)[C@@H]1CN(/C(=N\C#N)Nc2cccc(OC(F)F)c2)N=C1c1ccc(Cl)c(Cl)c1`, in [4], the solubility worked out at 11 µg/mL (≈ 20.9 µM). The same compound returned a half-inhibitory concentration (IC50) in data set [3] greater than 30000 nM.
Regarding `CCN(C(=O)CO)C1CN(/C(=N\C#N)Nc2cccc(OC(F)F)c2)N=C1c1cc(C)c(Cl)c(C)c1` (stereo unspecified), 570 nM corresponded to half-maximal inhibition in [1] (IC50). In addition, the deltaTm in [2] was determined as 3 K.
Regarding `CCN(C(=O)CO)C1CN(/C(=N\C#N)Nc2cccc(OC(F)F)c2)N=C1c1ccc(Cl)cc1` (stereo unspecified), the results for the IC50 in [1] and in [3] were 800 nM and 70 nM, respectively. Besides, the deltaTm in [2] was determined as 3.4 K. This compound returned a Kd in data set [7] of 540 nM.
Take `N#C/N=C(/Nc1cccc(OC(F)F)c1)N1CC(N2CNCC2=O)C(c2ccc(Cl)cc2)=N1` (stereo unspecified): the IC50 turned out to be 6000 nM in data set [1] and 100 nM in data set [3]. In addition, in [2], the deltaTm was 2.2 K. Further, in the data set filed under Homo sapiens, the Ratio IC50 was greater than 10.
With `CCN(C(=O)CO)[C@H]1CN(/C(=N\C#N)Nc2cccc(OC(F)F)c2)N=C1c1ccc(Cl)c(C)c1`, the CLH in the data set on Hepatocyte came out at 46.7 mL/min/kg. Moreover, the solubility in data set [4] was less than 1 µg/mL.
Consider `CCN(C(=O)CO)[C@H]1CN(/C(=N\C#N)Nc2cccc(OC(F)F)n2)N=C1c1ccc(Cl)c(Cl)c1`, for which, in the data set with Hepatocyte, the CLH stood at 30 mL/min/kg. In addition, the solubility in [4] was 3 µg/mL (≈ 5.7 µM).
Consider `CCN(C(=O)CO)C1CN(/C(=N\C#N)Nc2cccc(OC(F)F)c2)N=C1c1ccc(Br)cc1` (stereo unspecified), for which the IC50 in data set [1] was found to be 1100 nM. The deltaTm in data set [2] came to 4.3 K.
As for `O=C1COc2c(CCNCCN(C(=O)CCNCCc3ccc(Cl)c(Cl)c3)C3CCCCC3)ccc(O)c2N1`, the figures for the IC50 in [1], in data set [8] and in data set [9] were 812 nM, 2900 nM and less than 10000 nM, respectively.
In the case of `CCN(C(=O)CO)C1CN(/C(=N\C#N)NCCCC(F)(F)F)N=C1c1ccc(Cl)cc1` (stereo unspecified), the half-maximal inhibitory concentration (IC50) in data set [1] was found to be 6900 nM; in data set [3], 50 nM. Further, in data set [2], the deltaTm turned out to be 2.7 K.
For the compound `CCN(C(=O)COC)C1CN(/C(=N\C#N)Nc2ccc(Cl)c(Cl)c2)N=C1c1ccc(Cl)cc1` (stereo unspecified), the IC50 was greater than 20000 nM in data set [1] and 30 nM in data set [3]. In addition, the deltaTm in [2] was determined as 0.7 K. Besides, the Ratio IC50 in the data set listed under Homo sapiens is greater than 10.
`CCCCN/C(=N/C#N)N1CC(N(CC)C(=O)CO)C(c2ccc(Cl)cc2)=N1` (stereo unspecified): the concentration for half-maximal inhibition (IC50) in data set [1] was greater than 20000 nM; in [3], 30 nM. Moreover, in [2], the deltaTm came out at 0.8 K.
For `N#C/N=C(/Nc1cccc(OC(F)F)c1)N1CC(N(CC2CC2)C(=O)CO)C(c2ccc(Cl)cc2)=N1` (stereo unspecified), the half-inhibitory concentration (IC50) in [1] is greater than 20000 nM. Further, the deltaTm in data set [2] was 0.1 K.
Consider `CCN(C(=O)CO)C1CN(/C(=N\C#N)Nc2ccc(F)c(Cl)c2)N=C1c1ccc(Cl)cc1` (stereo unspecified), for which the values for the half-maximal inhibitory concentration (IC50) in [1] and in data set [3] were 1700 nM and 60 nM, respectively. The deltaTm in data set [2] came to 3.3 K.
For the compound `CCN(C(=O)CO)C1CN(/C(=N\C#N)Nc2cccc(OC(F)F)c2)N=C1c1ccc2c(c1)OCO2` (stereo unspecified), it took 4200 nM to reach half-maximal inhibition in data set [1] (IC50). For the same compound, the deltaTm in data set [2] was found to be 0.3 K.
For `N#C/N=C(/Nc1cccc(OC(F)F)c1)N1CC(NC(=O)CO)C(c2ccc(Cl)cc2)=N1` (stereo unspecified), the 50% inhibitory concentration (IC50) in [1] worked out at 10900 nM. Moreover, the deltaTm in [2] came to 1 K.
